Measured values of several laboratories.
pIC50: −log10 of the molar value.
Action: inhibitor
PARP2: Poly [ADP-ribose] polymerase 2 (PARP2, Homo sapiens, UniProt Q9UGN5)
CDK2: Cyclin-dependent kinase 2 (CDK2, Homo sapiens, UniProt P24941)

| SMILES | target | effect on | method | pH | pIC50 |
| --- | --- | --- | --- | --- | --- |
| CCCCCn1nnc2c3ccc(F)cc3c(=O)[nH]c21 | PARP2 | enzyme activity |  |  | < 5.00 |
| NC(=O)c1cccnc1 | Nicotinamide N-methyltransferase (NNMT, Homo sapiens, UniProt P40261) | enzyme activity in cells |  |  | < 4.50 |
| Cc1n[nH]c2ccc3nc(-c4ccc(C(=O)NCCN(C)C)cc4)c4c(c3c12)CCC(C)(C)C4 | CDK2 | enzyme activity |  |  | < 6.00 |
| Cc1ccc(Cn2nnc3c4ccc(F)cc4c(=O)[nH]c32)cc1 | PARP2 | enzyme activity |  |  | < 5.00 |
| O=c1[nH]c(=O)c(Cc2cccc(C(F)(F)F)c2)c([C@H]2CC[C@H](c3ccccc3)CC2)[nH]1 | Multidrug and toxin extrusion protein 1 (SLC47A1, Homo sapiens, UniProt Q96FL8) | transporter uptake |  |  | < 5.10 |
| CN(C)CCNC(=O)c1ccc(-c2nc3ccc4[nH]ncc4c3c3c2CCCCC3)cn1 | CDK2 | enzyme activity |  |  | 6.68 |
| Cc1cc(O)c(-c2ccc([C@@H](C)CN(C)C)cc2)c2c1[nH]c(=O)c1sccc12 | Cyclin-dependent kinase 8, with cyclin C (CDK8, Homo sapiens, UniProt P49336) | enzyme activity |  |  | < 6.00 |
| COc1ccc2c(=O)[nH]c3c(nnn3Cc3ccc(C)cc3)c2c1 | PARP2 | enzyme activity | fluorescence |  | < 5.00 |
| CN(C)CCNC(=O)c1ccc(-c2nc3ccc4[nH]ncc4c3c3c2CC(F)(F)CC3)cc1 | CDK2 | enzyme activity |  |  | 6.96 |
| Cn1cc(C2=C(c3cn(CCCSC(=N)N)c4ccccc34)C(=O)NC2=O)c2ccccc21 | Serine/threonine-protein kinase VRK1 (VRK1, Homo sapiens, UniProt Q99986) | enzyme activity |  |  | 6.19 |
| CC(=O)N1C(=O)NC(C)=C(C(=O)OCC(C)C)C1c1cccc([N+](=O)[O-])c1 (racemic) | Voltage-dependent L-type calcium channel subunit alpha-1C (Cacna1c, Rattus norvegicus, UniProt P22002) | ion current | patch clamp |  | 5.89 |
| CC(=O)C(=O)N(CC(C)C)NC(=O)[C@H](Cc1ccccc1)NC(=O)[C@H](CC(C)C)NC(=O)[C@H](CCc1ccccc1)NC(=O)OCc1ccccc1 | Cathepsin B (CTSB, Homo sapiens, UniProt P07858) | enzyme activity | fluorescence | pH 6 | 4.50 |
